According to ChEMBL document CHEMBL4665734, “Optimization of globomycin analogs as novel gram-negative antibiotics” (Bioorg Med Chem Lett, 2020):
In brackets after ≈: the same amount, converted by molar mass. Starred links: 1 amine or outer side, 2 acyl side, 3 side chain; linkers in the order of their positions; H or OH if unused. Non-standard residues stand in square brackets, D forms with d. Residues, ends and D or L forms follow the SMILES beside them. *: point of attachment. X1 = CCCCCC[C@@H](OC[C@@H](C)N[*:1])[C@@H](C)C(=O)[*:2]; X16 = CCCC[C@@H](C(=O)[*:2])N(CCCC)CCN[*:1]; Gly(cHept) = N[C@H](C(=O)O)C1CCCCCC1; aThr = C[C@H](O)[C@H](N)C(=O)O; NMeL = CN[C@@H](CC(C)C)C(=O)O; Chg = N[C@H](C(=O)O)C1CCCCC1; NMeNva = CCC[C@H](NC)C(=O)O; Dap = NC[C@H](N)C(=O)O; NH(CH2)3NH2 = NCCCN*; X15 = O=C(O)CCCNCCC*

What was measured:
[1] = Growth inhibition of Staphylococcus aureus USA300
Escherichia coli CFT073 = experiment: Inhibition of LspA in wild type Escherichia coli CFT073 assessed as inhibition of bacterial growth
In short: (§1)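 Read-out is the minimum inhibitory concentration, reported in µM.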

Escherichia coli = experiment: Inhibition of LspA in Escherichia coli CFT073imp4213 harboring outer membrane-permeable mutant assessed as inhibition of bacterial growth; in short: as §1
[2] = Lipophilicity, logD of the compound at pH 7.4; settings: buffer

| Compound | MIC [1] [µM] | MIC (Escherichia coli CFT073) [µM] | MIC (Escherichia coli) [µM] | logD ([2]; pH 7.4, logD) | logD ([2]; pH 7.4) |
| --- | --- | --- | --- | --- | --- |
| CCCCCCCCCC[C@H]1OC(=O)CNC(=O)[C@H]([C@H](C)O)NC(=O)[C@H](CO)NC(=O)[C@H]([C@@H](C)CC)NC(=O)[C@H](CC(C)C)N(C)C(=O)[C@@H]1C | 25 (≈ 17.8 µg/mL) | 9.4 (≈ 6.69 µg/mL) | 0.016 (≈ 0.0114 µg/mL) | – | – |
| CCCCCC[C@H]1OC(=O)CNC(=O)[C@H]([C@H](C)O)NC(=O)[C@H](CN)NC(=O)[C@H](c2ccccc2)NC(=O)[C@H](CC(C)C)N(C)C(=O)[C@@H]1C | > 100 | 71 (≈ 47.9 µg/mL) | 1.6 (≈ 1.08 µg/mL) | – | – |
| CC(C)C[C@H]1C(=O)N[C@@H](C2CCCCC2)C(=O)N[C@@H](CN)C(=O)N[C@@H]([C@H](C)O)C(=O)NCC(=O)O[C@H](CCCCCCC(C)(C)O)[C@@H](C)C(=O)N1C | > 100 | 15 (≈ 11.1 µg/mL) | 0.55 (≈ 0.406 µg/mL) | 2.2 | – |
| CCCCCC[C@H]1OC(=O)CNC(=O)[C@H]([C@H](C)O)NC(=O)[C@H](CN)NC(=O)[C@H](C2CCCCC2)NC(=O)[C@H](CC(C)C)N(C)C(=O)[C@@H]1C | > 100 | 3.1 (≈ 2.11 µg/mL) | 0.059 (≈ 0.0402 µg/mL) | – | – |
| CCCCCCCCCC[C@H]1OC(=O)CNC(=O)[C@H]([C@H](C)O)NC(=O)[C@H](C)NC(=O)[C@H]([C@@H](C)CC)NC(=O)[C@H](CC(C)C)N(C)C(=O)[C@@H]1C | 25 (≈ 17.4 µg/mL) | 100 (≈ 69.6 µg/mL) | 25 (≈ 17.4 µg/mL) | – | – |
| CCCCCCCCCC[C@H]1OC(=O)CNC(=O)[C@H]([C@H](C)O)NC(=O)[C@H](CN)NC(=O)[C@H]([C@@H](C)CC)NC(=O)[C@H](CC(C)C)N(C)C(=O)[C@@H]1C | 13 (≈ 9.24 µg/mL) | 2.2 (≈ 1.56 µg/mL) | 0.03 (≈ 0.0213 µg/mL) | – | – |
| CC[C@@H](C)[C@@H]1NC(=O)[C@H](CC(C)C)N(C)C(=O)[C@H](C)[C@@H](CCCCCC(F)(F)F)OC(=O)CNC(=O)[C@H]([C@H](C)O)NC(=O)[C@H](CN)NC1=O | > 100 | 25 (≈ 17.7 µg/mL) | 0.39 (≈ 0.276 µg/mL) | 2 | – |
| CCCCCC[C@H]1OC[C@@H](C)NC(=O)[C@H](COc2ccc(CCN)cc2)NC(=O)[C@H](CN)NC(=O)[C@H](C2CCCCC2)NC(=O)[C@H](CCC)N(C)C(=O)[C@@H]1C | 25 (≈ 19.3 µg/mL) | 1.6 (≈ 1.24 µg/mL) | 0.048 (≈ 0.0371 µg/mL) | 2.4 | – |
| CCCCCC[C@H]1OC[C@@H](C)NC(=O)[C@H](COc2ccc(CN)cc2)NC(=O)[C@H](CN)NC(=O)[C@H](C2CCCCC2)NC(=O)[C@H](CCC)N(C)C(=O)[C@@H]1C | 100 (≈ 75.8 µg/mL) | 6.3 (≈ 4.78 µg/mL) | 0.39 (≈ 0.296 µg/mL) | 2.5 | – |
| CCCCCCCCCC[C@H]1OC(=O)CNC(=O)[C@H]([C@H](C)O)NC(=O)[C@H](Cc2c[nH]cn2)NC(=O)[C@H]([C@@H](C)CC)NC(=O)[C@H](CC(C)C)N(C)C(=O)[C@@H]1C | 25 (≈ 19.1 µg/mL) | 100 (≈ 76.2 µg/mL) | 6.3 (≈ 4.8 µg/mL) | – | – |
| CCCCCCCCCC[C@H]1OC(=O)CNC(=O)[C@H]([C@H](C)O)NC(=O)[C@H](CN)NC(=O)[C@H]([C@H](C)CC)NC(=O)[C@H](CC(C)C)N(C)C(=O)[C@@H]1C | 15 (≈ 10.7 µg/mL) | 2.1 (≈ 1.49 µg/mL) | 0.011 (≈ 0.00782 µg/mL) | 4.6 | – |
| CCC[C@H]1C(=O)N[C@@H](C2CCCCCC2)C(=O)N[C@@H](CN)C(=O)N[C@@H]([C@H](C)O)C(=O)NCC(=O)O[C@H](CC2CC3(CCC3)C2)[C@@H](C)C(=O)N1C | 50 (≈ 35.2 µg/mL) | 0.78 (≈ 0.55 µg/mL) | 0.009 (≈ 0.00634 µg/mL) | 2.9 | – |
| CCCCCC[C@H]1OC[C@@H](C)NC(=O)[C@H](CC(=O)NCCCN)NC(=O)[C@H](CN)NC(=O)[C@H](C2CCCCCC2)NC(=O)[C@H](CCC)N(C)C(=O)[C@@H]1C (cyclo(D(NH(CH2)3NH2)[X1][NMeNva][Gly(cHept)][Dap])) | 100 (≈ 75.1 µg/mL) | 18 (≈ 13.5 µg/mL) | 0.39 (≈ 0.293 µg/mL) | 1.3 | – |
| CCCC[C@H]1C(=O)N(C)[C@@H](CC(C)C)C(=O)N[C@@H](C2CCCCC2)C(=O)N[C@@H](CN)C(=O)N[C@@H]([C@H](C)O)C(=O)NCCN1CCCC (cyclo([Chg][Dap][aThr][X16][NMeL])) | 100 (≈ 66.6 µg/mL) | 6.3 (≈ 4.2 µg/mL) | 0.1 (≈ 0.0666 µg/mL) | – | – |
| CCCCCC[C@H]1OC[C@@H](C)NC(=O)[C@H](COCCCNCCCC(=O)O)NC(=O)[C@H](CN)NC(=O)[C@H](C2CCCCCC2)NC(=O)[C@H](CCC)N(C)C(=O)[C@@H]1C (cyclo([Dap]S(X15)[X1][NMeNva][Gly(cHept)])) | > 100 | 100 (≈ 81 µg/mL) | 0.78 (≈ 0.632 µg/mL) | – | – |
| CCC[C@H]1C(=O)N[C@@H](C2CCCCCC2)C(=O)N[C@@H](CN)C(=O)N[C@@H]([C@H](C)O)C(=O)NCC(=O)O[C@H](CC2CC3CCC2C3)[C@@H](C)C(=O)N1C (stereo in doubt; 26) [listing 1 of 2 here] | 100 (≈ 70.5 µg/mL) | – | – | 2.8 | – |
| CCC[C@H]1C(=O)N[C@@H](C2CCCCCC2)C(=O)N[C@@H](CN)C(=O)N[C@@H]([C@H](C)O)C(=O)NCC(=O)O[C@H](CC2CC3CCC2C3)[C@@H](C)C(=O)N1C (stereo in doubt; 26) [listing 2 of 2 here] | – | 0.97 (≈ 0.684 µg/mL) | 0.041 (≈ 0.0289 µg/mL) | – | – |
| CCC[C@H]1C(=O)N[C@@H](C2CCCCCC2)C(=O)N[C@@H](CN)C(=O)N[C@@H]([C@H](C)O)C(=O)NCC(=O)O[C@H](CC2CC3CCC2C3)[C@@H](C)C(=O)N1C (stereo in doubt; 27) [listing 1 of 2 here] | – | – | – | – | 2.9 |
| CCC[C@H]1C(=O)N[C@@H](C2CCCCCC2)C(=O)N[C@@H](CN)C(=O)N[C@@H]([C@H](C)O)C(=O)NCC(=O)O[C@H](CC2CC3CCC2C3)[C@@H](C)C(=O)N1C (stereo in doubt; 27) [listing 2 of 2 here] | – | 0.78 (≈ 0.55 µg/mL) | 0.009 (≈ 0.00634 µg/mL) | – | – |
